# Screening data: PubChem, several laboratories
# Most compounds without a hit are left out; they make up all but 2.3% or so of the library.
# PAFAH2 inh – inhibitors of human PAFAH2 | recombinant PAFAH2, FP-rhodamine activity probe, fluorescence polarization | inhibition, % at 3.39 µM | 340,000 compounds, 0.99% hits | AID 492956;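 active = inhibition above the mean over all tested compounds plus 3 SD, cut at about 30% in these data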;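 note: inhibitors block probe labeling of enzyme so polarization drops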
# TDP2 absorb – TDP2 (human) inhibition, absorbance primary screen | O95551 | recombinant TDP2, T5PNP hydrolysis, p-nitrophenol absorbance 415 nm | inhibition, % at 12.8 µM | 370,000 compounds, 0.34% hits;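 active = inhibition above the mean of all tested compounds plus 3 SD, set per campaign, cut at about 25% in these data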
# Target sequence (O95551 whole entry, looked up): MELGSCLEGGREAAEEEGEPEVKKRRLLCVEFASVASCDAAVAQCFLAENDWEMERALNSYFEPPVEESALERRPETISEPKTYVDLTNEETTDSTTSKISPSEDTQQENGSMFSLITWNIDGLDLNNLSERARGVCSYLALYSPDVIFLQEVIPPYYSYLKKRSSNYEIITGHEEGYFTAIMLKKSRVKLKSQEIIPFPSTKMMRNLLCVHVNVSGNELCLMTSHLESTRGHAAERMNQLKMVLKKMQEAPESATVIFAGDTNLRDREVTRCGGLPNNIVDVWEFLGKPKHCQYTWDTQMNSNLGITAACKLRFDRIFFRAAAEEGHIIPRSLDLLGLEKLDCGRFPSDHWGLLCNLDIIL
#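 Assay system: Recombinant human TDP2 | Quantity: 120 nM TDP2 per well | Incubation: 2 h at 37 °C | Signal: Epi absorbance | Evaluation: Percent inhibition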
# PAFAH1B2 inh – inhibitors of human PAFAH1B2; 340,000 compounds, 1.2% hits; recombinant PAFAH1B2, FP-rhodamine activity probe, fluorescence polarization; P68402; inhibition, % at 3.39 µM; AID 492953;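 active = inhibition above the mean of all tested compounds plus 3 SD, cut at about 24% in these data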
# PAFAH1B3 inh – PAFAH1B3 (human) inhibition | Q15102 | recombinant PAFAH1B3, FP-rhodamine probe, fluorescence polarization | 340,000 compounds, 0.28% hits | inhibition, % at 3.39 µM;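 active = inhibition above the screen-wide average of all tested compounds plus 3 SD, cut at about 25% in these data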
# Apaf1 inhib – inhibitors of human Apaf-1 apoptosome; O14727; reconstituted apoptosome caspase-3 activity, DEVD-Rh110 fluorescence; inhibition, % at 20 µM; 330,000 compounds, 0.71% hits; AID 489030; active = inhibition of at least 40% at 20 µM
#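 Medium: Hepes buffer, pH 7.5 / System: biochemical Apaf-1 apoptosome reconstitution / Measured by: Rh110 fluorescence, excitation 480 nm, emission 540 nm / Times: compound with Apaf-1, dATP, procaspase-3 30 min, then 50 min reaction, room temperature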
# Apaf-1 inh conf – Apaf-1 inhibition, single-dose confirmed. shares compounds with Apaf1 inhib. reconstituted apoptosome, caspase-3 DEVD-Rh110 fluorescence. inhibition, % at 20 µM. 1,800 compounds, 25% hits. AID 504614;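 active = mean inhibition of at least 40% at 20 µM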
# Rh110 interf inh – counter-screen for Apaf-1 inhibitors: fluorescence interference. shares compounds with Apaf1 inhib. Rh110 fluorescence interference, quenched caspase reaction. activation (fluorescence interference), % at 20 µM. 1,800 tested, under 10 active. AID 504615;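 active = signal rise of 40% or more at 20 µM, treated as a fluorescence artifact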
# Apaf1 inh interf – counter-screen for Apaf-1 inhibitors: fluorescence interference, dose response. shares compounds with Apaf1 inhib. fluorescence interference counterscreen, Apaf-1 assay format. IC50, µM. 460 tested, under 10 active. AID 588538; call rule not given here
# Hits are given with their value; . = inactive; / = not tested or not shown.
SMILES,PAFAH2 inh,TDP2 absorb,PAFAH1B2 inh,PAFAH1B3 inh,Apaf1 inhib,Apaf-1 inh conf,Rh110 interf inh,others
O=C1N(CC[C@@H](O)c2ccccc2)CCC12CCC(c1ccccc1)CC2 (stereo partly drawn),/,.,/,/,/,/,/,
COc1ccc2ccccc2c1C1CC(=O)N2CN(Cc3ccco3)CSC2=C1C#N (stereo not drawn),.,.,.,.,52,.,.,
Cc1cccc(C(=O)O/N=C(\N)c2ccccn2)c1,.,.,.,.,.,/,/,
O=C(NCCCN1CCc2ccccc2C1)C1CCN(c2nnc(-n3cccc3)s2)CC1,.,.,.,.,51,.,.,
N/C(=N\OC(=O)c1ccccc1Cl)c1ccccc1,.,.,.,.,.,/,/,
CNC(=O)CSc1nc2nn(-c3ccccc3)c(=O)c-2c2n1CCCCC2,.,/,.,.,.,/,/,
COc1ccc(NC(=O)c2c[nH]n3c(=O)cc(C4CCN(C(=O)OC(C)(C)C)CC4)nc23)cc1Cl,.,.,.,.,42,.,.,
COCCn1c(N)c(C(=O)NCC2CCCO2)c2nc3ccccc3nc21 (stereo not drawn),.,.,.,.,75.1,.,.,
COC(=O)c1c(N)n(-c2ccc(NC(C)=O)cc2)c2nc3ccccc3nc12,.,.,.,.,48.8,.,.,
CCOC(=O)C1=NOC(C(=O)NCc2ccccc2)(C(=O)c2ccc(OC)cc2)C1 (stereo not drawn),/,.,/,/,/,/,/,
COC(=O)c1nn(-c2ccc(OC)cc2)c(=O)cc1NN,.,.,.,.,42,.,.,
O=C(NN=Cc1ccc(O)cc1)c1cc(-c2ccc(Cl)cc2)n[nH]1,/,.,/,/,/,/,/,
CN(C)C/C=C/C(=O)Nc1cccc(-c2c[nH]c3ncnc(Oc4ccc(NC(=O)CC(=O)Nc5ccc(F)cc5)cc4F)c23)c1,.,/,.,.,63,.,.,
Cc1csc(NC(=O)c2ccc(COc3ccccc3F)o2)n1,/,.,/,/,/,/,/,
COCCCNC(=O)c1c(N)n(-c2ccccc2)c2nc3ccccc3nc12,/,.,/,/,83.6,.,.,
O=C(CCc1ccccc1)N[C@H]1[C@@H](OC(=O)C2CC2)CCC[C@@]12C(=O)N(Cc1ccccc1)c1ccccc12,/,.,/,/,/,/,/,
CC12COC3(P(=O)(c4ccccc4)c4ccccc4)CC1CCC23CP(=O)(c1ccccc1)c1ccccc1 (stereo not drawn),.,.,.,.,41,.,.,
COC(=O)[C@]12C[C@H](CC(=O)NCCC(C)C)C(=O)N(CCC3=CCCCC3)C1=C[C@H](C1CCCC1)O[C@@H]2C,/,.,/,/,/,/,/,
CCN(CC)CCN(C(=O)c1ccc2c(c1)CCCC2)c1nc2ccc(C)cc2s1,.,.,.,.,51,.,.,
CCC(CO)Oc1cc(NCc2ccc(C)cc2)c2ncn(C(C)C)c2c1 (stereo not drawn),.,.,.,.,41,.,.,
Cc1c(CCOC(=O)c2ccc(Cl)cc2Cl)sc[n+]1CC(=O)c1ccccc1,.,.,.,.,55.9,.,.,
CCOC(=O)Cn1cc(CN2C(C(=O)OC)CN(Cc3ccccc3)CCS2(=O)=O)nn1 (stereo not drawn),/,.,/,/,/,/,/,
CN(C)CCCNc1cc(C(C)(C)C)nc2c(-c3ccc(Cl)cc3)cnn12,.,.,.,.,58,.,.,
CC(=O)N1C[C@@H](CO)[C@@H](N(C)C(=O)Nc2cccc3ccccc23)C[C@H]1c1ccccc1,/,.,/,/,/,/,/,
c1cc2cn[nH]c2cc1NC1CCCCCC1,.,.,.,.,53,68,.,Apaf1 inh interf=.
SMILES,PAFAH2 inh,TDP2 absorb,PAFAH1B2 inh,PAFAH1B3 inh,Apaf1 inhib,Apaf-1 inh conf,Rh110 interf inh,others
O=C(OC12CCCN(C1)/C(=C/c1cccc(Cl)c1)C2)c1ccno1 (stereo not drawn),/,.,/,/,/,/,/,
COCCNC(=O)c1c(N)n(-c2ccccc2)c2nc3ccccc3nc12,.,.,.,.,81.3,.,.,
C#CCNC(=O)C[C@@H]1C(=O)N2CCCC3=C2[C@@]1(C(=O)OC)CCCC3,/,.,/,/,/,/,/,
CC(N=Cc1cccc(O)c1O)c1ccccc1 (stereo not drawn),.,/,.,.,71,.,.,
COc1ccc(OC)c(-n2c(N)c(C(=O)NCC3CCCO3)c3nc4ccccc4nc32)c1 (stereo not drawn),.,.,.,.,/,/,/,
CCOC(=O)C1CCN(CC(O)COCc2ccc(Cl)cc2)CC1 (stereo not drawn),.,.,.,.,.,/,/,
O=C(CCc1ccccc1)NNc1cc(N2CCCCC2)nc(N2CCCCC2)n1,.,.,.,.,60,44,.,Apaf1 inh interf=.
CC(C)CNc1cccc2c1S(=O)(=O)N[C@@H](C)CO2,/,.,/,/,/,/,/,
N#Cc1nc(-c2ccco2)oc1N1CCc2ccccc2C1,.,.,.,.,52,.,.,
Cc1ccc(OCCNC(=O)[C@@H](Cc2ccccc2)NC(=O)[C@H]2O[C@@H](n3ccc(=O)[nH]c3=O)[C@H](O)[C@@H]2O)cc1C,/,.,/,/,/,/,/,
